Laboratory results reported in ChEMBL document CHEMBL4400507, “Discovery of Novel Transient Receptor Potential Vanilloid 4 (TRPV4) Agonists as Regulators of Chondrogenic Differentiation: Identification of Quinazolin-4(3 H)-ones and in Vivo Studies on a Surgically Induced Rat Model of Osteoarthritis” (J Med Chem, 2019).
≈ marks a conversion by molar mass, not a printed value. Calls of active or inactive are those of the source. The rule behind the calls is not given here.

Legend:
[1] = molecular target: T1, Transient receptor potential cation channel subfamily V member 4 (Homo sapiens, UniProt Q9HBA0); assay: Agonist activity at recombinant human TRPV4 expressed in […] cells by SOX9 luciferase reporter gene assay; type: cell-based
T1 sequence (Q9HBA0 whole entry): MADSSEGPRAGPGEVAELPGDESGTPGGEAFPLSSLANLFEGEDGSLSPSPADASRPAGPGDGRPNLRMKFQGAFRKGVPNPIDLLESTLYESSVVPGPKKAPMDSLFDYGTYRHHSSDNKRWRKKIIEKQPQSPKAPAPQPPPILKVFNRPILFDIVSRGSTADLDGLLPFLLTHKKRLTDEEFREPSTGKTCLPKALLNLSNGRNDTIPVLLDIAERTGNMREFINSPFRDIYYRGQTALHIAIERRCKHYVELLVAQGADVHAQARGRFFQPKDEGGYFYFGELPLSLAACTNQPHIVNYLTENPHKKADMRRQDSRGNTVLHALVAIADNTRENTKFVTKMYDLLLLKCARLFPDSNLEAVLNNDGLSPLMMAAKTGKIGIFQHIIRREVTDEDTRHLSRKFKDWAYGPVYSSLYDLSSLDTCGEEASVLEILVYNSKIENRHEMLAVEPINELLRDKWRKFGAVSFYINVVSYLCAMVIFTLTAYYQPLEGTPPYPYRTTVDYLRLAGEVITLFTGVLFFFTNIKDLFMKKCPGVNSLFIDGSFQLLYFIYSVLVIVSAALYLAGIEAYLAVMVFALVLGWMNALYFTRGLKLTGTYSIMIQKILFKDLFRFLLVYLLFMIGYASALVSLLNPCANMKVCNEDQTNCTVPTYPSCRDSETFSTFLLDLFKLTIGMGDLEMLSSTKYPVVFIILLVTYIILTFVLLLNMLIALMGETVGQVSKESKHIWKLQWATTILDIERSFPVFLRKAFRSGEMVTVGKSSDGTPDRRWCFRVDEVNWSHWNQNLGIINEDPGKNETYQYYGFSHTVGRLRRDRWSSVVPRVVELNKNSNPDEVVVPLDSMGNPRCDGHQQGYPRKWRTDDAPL
Outline: (§1)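 ATDC5 cells stably carrying a SOX9 reporter gene construct and human TRPV4 (pcDNA3.1) were seeded at 2.0 × 10^4 cells/well and treated with compound. Luciferase luminescence was measured the next day.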

[2] = molecular target: T1, Transient receptor potential cation channel subfamily V member 4; assay: Agonist activity at recombinant human TRPV4 expressed in HEK293 cells assessed as increase in intracellular calcium level after 30 mins by Fura-2 AM/Pluronic F-127 probe based fluorescence assay; type: cell-based
Outline: (§2)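 HEK293 cells transiently expressing human TRPV4 were loaded with 5 µM Fura-2 AM plus 0.2% Pluronic F-127 for 30 min at 37 °C in HEPES buffer (pH 7.4, 1.8 mM CaCl2, 0.1% BSA). They were then washed and resuspended. Intracellular Ca2+ was read by Fura-2 ratio imaging (excitation 340/380 nm, emission 510 nm).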

[3] = molecular target: T1, Transient receptor potential cation channel subfamily V member 4; assay: Agonist activity at recombinant human TRPV4 expressed in […] cells at 10 uM by SOX9 luciferase reporter gene assay; type: cell-based; outline: as §1
[4] = molecular target: Transient receptor potential cation channel subfamily V member 1 (Homo sapiens) (UniProt Q8NER1); assay: Agonist activity at human TRPV1 assessed as increase in intracellular calcium level at 10 uM relative to control; type: cell-based
Chain of Transient receptor potential cation channel subfamily V member 1 (Homo sapiens) (Q8NER1 whole entry): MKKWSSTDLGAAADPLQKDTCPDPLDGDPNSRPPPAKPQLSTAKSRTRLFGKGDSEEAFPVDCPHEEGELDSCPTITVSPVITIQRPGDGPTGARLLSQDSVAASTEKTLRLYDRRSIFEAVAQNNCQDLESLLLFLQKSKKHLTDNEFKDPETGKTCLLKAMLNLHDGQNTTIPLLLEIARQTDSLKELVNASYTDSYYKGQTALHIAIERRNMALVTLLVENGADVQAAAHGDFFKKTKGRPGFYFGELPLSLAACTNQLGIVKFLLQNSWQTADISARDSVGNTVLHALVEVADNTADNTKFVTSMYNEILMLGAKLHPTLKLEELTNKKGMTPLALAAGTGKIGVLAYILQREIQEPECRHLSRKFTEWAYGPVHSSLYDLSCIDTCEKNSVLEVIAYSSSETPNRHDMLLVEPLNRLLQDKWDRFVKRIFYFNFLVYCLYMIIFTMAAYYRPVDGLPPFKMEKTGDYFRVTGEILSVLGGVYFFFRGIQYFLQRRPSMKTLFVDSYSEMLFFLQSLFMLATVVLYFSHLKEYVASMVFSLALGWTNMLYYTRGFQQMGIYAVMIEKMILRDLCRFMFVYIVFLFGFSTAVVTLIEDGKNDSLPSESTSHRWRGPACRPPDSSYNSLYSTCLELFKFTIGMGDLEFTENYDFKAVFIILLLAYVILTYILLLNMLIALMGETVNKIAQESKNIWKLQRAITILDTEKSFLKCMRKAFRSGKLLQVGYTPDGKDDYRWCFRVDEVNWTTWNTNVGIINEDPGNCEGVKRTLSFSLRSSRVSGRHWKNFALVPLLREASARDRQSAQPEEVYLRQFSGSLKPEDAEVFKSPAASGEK

[5] = Solubility of the compound in saline; type: physicochemical
[6] = Protein binding in plasma (unknown origin); type: ADME, cell-free
Homo sapiens [7] = species on record: Homo sapiens; assay: Induction of chondrogenesis in normal human articular chondrocytes at 62.5 nM preincubated for 30 mins followed by medium replacement and measured after 3 days by Alcian blue-staining based assay; type: functional, cell-based
Outline: (§3)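 Normal human articular chondrocytes were stimulated with agonist for 30 min, then the medium was replaced. After 3 days' culture, cells were fixed in 95% methanol and stained overnight with 0.1% Alcian blue 8GS in 0.1 N HCl. Dye was extracted with 6 M guanidine-HCl for 2 h at room temperature and read at OD 600 nm.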

Homo sapiens [8] = species on record: Homo sapiens; assay: Induction of chondrogenesis in normal human articular chondrocytes at 62.5 to 1000 nM preincubated for 30 mins followed by medium replacement and measured after 3 days by Alcian blue-staining based assay; type: functional, cell-based
Outline: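 Normal human articular chondrocytes were exposed to agonist for 30 min, then the medium was replaced and the cells cultured 3 days. They were fixed in 95% methanol and stained overnight with 0.1% Alcian blue in 0.1 N HCl. Dye was extracted with 6 M guanidine-HCl for 2 h at room temperature, and OD was read at 600 nm.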

Rattus norvegicus [9] = assay: Anti-osteoarthritis activity in Sprague-Dawley rat model of medial meniscal tear-induced osteoarthritis assessed as decrease in length of damage area at 5 to 10 uM administered intra-articularly into operated knee twice per week for 3 consecutive weeks and measured at week 4; type: functional, organism-based
Outline: (§4)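 Male Sprague-Dawley rats, 8 weeks old. Medial meniscus cut through to mimic a complete tear. One week after surgery, rats were grouped by body weight: sham, MT vehicle, 5 μM, 10 μM. 50 µL saline or drug was injected intra-articularly into the operated knee twice weekly for 3 weeks, and knees were harvested at week 4. Sections of 5 μm were stained with safranin-O/Fast Green, and damaged width on the medial tibial plateau was measured by micrometer. Analysis by Dunnett's test; n = 5–15 per group.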

Rattus norvegicus [10] = assay: Bone anabolic effect in Sprague-Dawley rat model of medial meniscal tear-induced osteoarthritis assessed as induction of new extracellular matrix generation at 10 uM administered intra-articularly into operated knee twice per week for 3 consecutive weeks and measured at week 4 by safranin-O/Fast Green staining-based microscopic analysis; type: functional, organism-based
Rattus norvegicus [11] = assay: Induction of aggrecan mRNA expression in Sprague-Dawley rat model of medial meniscal tear-induced osteoarthritis at 5 to 10 uM administered intra-articularly into operated knee twice per week for 3 consecutive weeks measured after 21 days by RT-qPCR analysis; type: functional, organism-based
Rattus norvegicus [12] = assay: Induction of SOX9 mRNA expression in Sprague-Dawley rat model of medial meniscal tear-induced osteoarthritis at 5 to 10 uM administered intra-articularly into operated knee twice per week for 3 consecutive weeks measured after 21 days by RT-qPCR analysis; type: functional, organism-based
Rattus norvegicus [13] = assay: Anti-osteoarthritis activity in Sprague-Dawley rat model of medial meniscal tear-induced osteoarthritis assessed as reduction in erosion of tibial plateau cartilage at 5 to 10 uM administered intra-articularly into operated knee twice per week for 3 consecutive weeks and measured at week 4; type: functional, organism-based; outline: as §4
HL-60 = assay: Cytotoxicity against human HL60 cells assessed as reduction in cell viability; type: cell-based
Outline: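 HL-60 cell viability measured with an ATP-based assay.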

[14] = Genotoxicity in Salmonella typhimurium by Ames test; type: toxicity; details: salmonella enterica subsp. enterica serovar typhimurium
[15] = molecular target: T1, Transient receptor potential cation channel subfamily V member 4; assay: Agonist activity at recombinant human TRPV4 expressed in HEK293 cells assessed as increase in intracellular calcium level at 10 uM after 30 mins by Fura-2 AM/Pluronic F-127 probe based fluorescence assay relative to control; type: cell-based; outline: as §2
[16] = Toxicity in Sprague-Dawley rat model of medial meniscal tear-induced osteoarthritis assessed as death at 5 to 10 uM administered intra-articularly into operated knee twice per week for 3 consecutive weeks and measured at week 4; details: in vivo, other
Outline: (§5)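 Eight-week-old male SD rats, housed singly, had the medial meniscus cut. One week later they were grouped by body weight. The operated knee received 50 µL saline or 0, 5 or 10 µM solution intra-articularly twice weekly for 3 weeks, starting 1 week post-surgery. Deaths and systemic signs were checked by gross visual inspection, and final body weights were recorded. Rats were euthanized at week 4.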

[17] = Systemic toxicity in Sprague-Dawley rat model of medial meniscal tear-induced osteoarthritis at 5 to 10 uM administered intra-articularly into operated knee twice per week for 3 consecutive weeks and measured at week 4; details: in vivo, other; outline: as §5
[18] = Toxicity in Sprague-Dawley rat model of medial meniscal tear-induced osteoarthritis assessed as effect on body weight at 5 to 10 uM administered intra-articularly into operated knee twice per week for 3 consecutive weeks and measured at week 4; details: in vivo, other; outline: as §5
[19] = Drug level in rat synovial fluid lavage dosed directly in to knee joints and measured after 30 mins by LC-MS method; type: ADME, organism-based; details: in vivo, other, 0.5 h
Outline: (§6)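 Normal rats received an intra-articular knee injection. After euthanasia the joint was washed with saline and the synovial fluid lavage collected. Compound was quantified by LC-MS/MS and converted to joint concentration using the ratio of total protein in the lavage. Quantitation limits were 0.3–1 nmol/L.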

[20] = Drug level in rat synovial fluid lavage dosed directly in to knee joints and measured within 30 mins by LC-MS method; type: ADME, organism-based; details: in vivo, other, 0.5 h; outline: as §6
Homo sapiens [21] = species on record: Homo sapiens; assay: Induction of chondrogenesis in normal human articular chondrocytes at 500 nM preincubated for 30 mins followed by medium replacement and measured after 3 days by Alcian blue-staining based assay; type: functional, cell-based; outline: as §3
Homo sapiens [22] = species on record: Homo sapiens; assay: Induction of chondrogenesis in normal human articular chondrocytes at <500 nM preincubated for 30 mins followed by medium replacement and measured after 3 days by Alcian blue-staining based assay; type: functional, cell-based; outline: as §3

Activity [3]	SMILES	ECmax [1]	EC50 [2]	also measured
	CC(C)[C@H]1CN(c2nc3cc(F)ccc3c(=O)n2-c2ccc(C(F)(F)F)cc2)CCN1C	5000 nM	> 30000 nM	
0.9%	CC(C)C[C@H]1CN(c2nc3cc(F)ccc3c(=O)n2-c2ccc(C(F)(F)F)cc2)CCN1C			
5%	CN1CCN(c2nc3cc(F)ccc3c(=O)n2-c2ccc(C(F)(F)F)cc2)CC1(C)C	10000 nM	> 30000 nM	
	CN1CCN(c2nc3c(F)cccc3c(=O)n2-c2ccc(Oc3ccccc3)cc2)CC1	39 nM	125 nM	Activity [4]: 0.6%; solubility [5]: 745 µg/mL (≈ 1730 µM)
0.3%	CCOC(=O)c1ccc(-n2c(N(C)C3CCN(C)C3)nc3c(F)cccc3c2=O)cc1 (stereo not drawn)			
2.2%	CCOC(=O)c1ccc(-n2c(N3CCC(N(C)C)C3)nc3c(F)cccc3c2=O)cc1 (stereo not drawn)			
1.2%	CN1CCN(c2nc3cc(F)ccc3c(=O)n2-c2ccc(C(F)(F)F)cc2)CC12CC2			
	CN1CCN(c2nc3c(F)cccc3c(=O)n2-c2ccc(OC3CCOCC3)cc2)CC1	2500 nM	870 nM	Activity [4]: 8.7%; solubility [5]: 1110 µg/mL (≈ 2520 µM); fraction unbound [6]: 0.297
	CN1CCN(c2nc3cc(F)ccc3c(=O)n2-c2ccc(OC(F)(F)F)cc2)CC1	625 nM	663 nM	Activity [4]: 6.2%
1.9%	CCOC(=O)c1ccc(-n2c(N3CCN(C(C)C)CC3)nc3c(F)cccc3c2=O)cc1			
1.8%	CN1CCN(c2nc3cc(F)ccc3c(=O)n2-c2ccc(C(F)(F)F)cc2)CC1=O			
	CN1CCN(c2nc3c(F)cccc3c(=O)n2-c2ccc(Cc3ccccc3)cc2)CC1	312 nM	670 nM	Activity [4]: 1.5%; solubility [5]: 553 µg/mL (≈ 1290 µM)
	CC(C)C[C@H](NC(=O)c1cc2ccccc2s1)C(=O)N1CCN(C(=O)[C@H](CO)NS(=O)(=O)c2ccc(Cl)cc2Cl)CC1		49 nM	
	CN1CCN(c2nc3c(F)cccc3c(=O)n2-c2ccc(C(F)(F)F)cc2)CC1	2500 nM	1440 nM	
	CN1CCN(c2nc3cccc(F)c3c(=O)n2-c2ccc(OC(F)(F)F)cc2)CC1	1250 nM	1180 nM	Activity [4]: 3.7%
0%	COc1ccc(-n2c(N(C)CCN(C)C)nc3cc(F)ccc3c2=O)cc1			
	CC(C)c1ccc(-n2c(N3CCN(C)CC3)nc3c(F)cccc3c2=O)cc1	2500 nM	910 nM	
	CN1CCN(c2nc3c(F)cccc3c(=O)n2-c2ccc(Oc3ccc(F)cc3)cc2)CC1 [listing 1 of 2 here]	20 nM		Activity (Homo sapiens [7]): Active; Activity [4]: 0.6%; Activity (Homo sapiens [8]): Active; Activity (Rattus norvegicus [9]): Dose-dependent effect; Activity (Rattus norvegicus [10]): Active; Activity (Rattus norvegicus [11]): Dose-dependent effect; Activity (Rattus norvegicus [12]): Dose-dependent effect; Activity (Rattus norvegicus [13]): Dose-dependent effect
7.8%	CCOC(=O)c1ccc(-n2c(N3CCN(C)CC3)nc3c(Br)cccc3c2=O)cc1			
	CN1CCN(c2nc3c(F)cccc3c(=O)n2-c2ccc(SC(F)(F)F)cc2)CC1	156 nM	200 nM	Activity [4]: 3.1%; Activity (Homo sapiens [8]): Active; solubility [5]: 952 µg/mL (≈ 2170 µM)
	CN1CCN(c2nc3c(F)cccc3c(=O)n2-c2ccc(Oc3ccc(F)cc3)cc2)CC1 [listing 2 of 2 here]		60 nM	solubility [5]: 743 µg/mL (≈ 1660 µM); Activity (HL-60): Non-Toxic; Activity [14]: Non-Toxic
29.4%	CCOC(=O)c1ccc(-n2c(N3CCN(C)CC3)nc3c(Cl)cccc3c2=O)cc1			
	CN1CCN(c2nc3ccc(F)cc3c(=O)n2-c2ccc(OC(F)(F)F)cc2)CC1	2500 nM	2060 nM	Activity [4]: 5%
	CN1CCN(c2nc3c(F)cccc3c(=O)n2-c2ccc(OC(F)(F)F)cc2)CC1	625 nM	280 nM	Activity [4]: 2.2%; solubility [5]: 951 µg/mL (≈ 2250 µM)
	CN1CCN(c2nc3c(F)cccc3c(=O)n2-c2ccc(Oc3ccc(F)cc3)cc2)CC1.Cl			Activity [16]: Non-Toxic; Activity [17]: Non-Toxic; Activity [18]: Non-Toxic; Drug uptake [19]: Not Active; Drug uptake [20]: Active
	CC(C)C[C@H](NC(=O)c1cc2ccccc2s1)C(=O)NCCCN(C)S(=O)(=O)c1ccc(Cl)cc1Cl	312 nM	740 nM	Activity (Homo sapiens [21]): Active; Activity (Homo sapiens [22]): inactive; solubility [5]: 3.6 µg/mL (≈ 6.31 µM)
	CCOC(=O)c1ccc(-n2c(N3CCN(C)CC3)nc3c(F)cccc3c2=O)cc1	625 nM	920 nM	

SMILES	Activity [3]	ECmax [1]	EC50 [2]	also measured
COc1ccc(-n2c(N3CCNCC3)nc3cc(F)ccc3c2=O)cc1	1.8%			
COc1cccc2c(=O)n(-c3ccc(C)cc3)c(N3CCN(C)CC3)nc12	1.3%			
Cc1ccc(-n2c(N3CCN(C)CC3)nc3c(Cl)cccc3c2=O)cc1	9%			
CCN1CCN(c2nc3cc(F)ccc3c(=O)n2-c2ccc(OC)cc2)CC1	41%		12200 nM	
COc1ccc(-n2c(N3CCN(C)CC3)nc3cc(F)ccc3c2=O)cc1	42.2%	5000 nM	4700 nM	
CN1CCN(c2nc3c(Cl)cccc3c(=O)n2-c2ccc(Cl)cc2)CC1	19.9%			ECmax [15]: 19%
Cc1cccc(-n2c(N3CCN(C)CC3)nc3c(Cl)cccc3c2=O)c1	1.5%			
COc1ccc(-n2c(N3CCN(C)CC3)nc3ccccc3c2=O)cc1	13.2%			
Cc1ccccc1-n1c(N2CCN(C)CC2)nc2c(Cl)cccc2c1=O	0.4%			
